Results on ten molecules are retold here after ChEMBL document CHEMBL1165965, “Synthesis and structure-activity relationships of 1,2,3,4-tetrahydropyrido[2,3-b]pyrazines as potent and selective inhibitors of the anaplastic lymphoma kinase” (Bioorg Med Chem, 2010).

Assay [1] concerns the target T1, Mitogen-activated protein kinase kinase kinase 5 (Homo sapiens) (UniProt Q99683).
T1 sequence (whole entry): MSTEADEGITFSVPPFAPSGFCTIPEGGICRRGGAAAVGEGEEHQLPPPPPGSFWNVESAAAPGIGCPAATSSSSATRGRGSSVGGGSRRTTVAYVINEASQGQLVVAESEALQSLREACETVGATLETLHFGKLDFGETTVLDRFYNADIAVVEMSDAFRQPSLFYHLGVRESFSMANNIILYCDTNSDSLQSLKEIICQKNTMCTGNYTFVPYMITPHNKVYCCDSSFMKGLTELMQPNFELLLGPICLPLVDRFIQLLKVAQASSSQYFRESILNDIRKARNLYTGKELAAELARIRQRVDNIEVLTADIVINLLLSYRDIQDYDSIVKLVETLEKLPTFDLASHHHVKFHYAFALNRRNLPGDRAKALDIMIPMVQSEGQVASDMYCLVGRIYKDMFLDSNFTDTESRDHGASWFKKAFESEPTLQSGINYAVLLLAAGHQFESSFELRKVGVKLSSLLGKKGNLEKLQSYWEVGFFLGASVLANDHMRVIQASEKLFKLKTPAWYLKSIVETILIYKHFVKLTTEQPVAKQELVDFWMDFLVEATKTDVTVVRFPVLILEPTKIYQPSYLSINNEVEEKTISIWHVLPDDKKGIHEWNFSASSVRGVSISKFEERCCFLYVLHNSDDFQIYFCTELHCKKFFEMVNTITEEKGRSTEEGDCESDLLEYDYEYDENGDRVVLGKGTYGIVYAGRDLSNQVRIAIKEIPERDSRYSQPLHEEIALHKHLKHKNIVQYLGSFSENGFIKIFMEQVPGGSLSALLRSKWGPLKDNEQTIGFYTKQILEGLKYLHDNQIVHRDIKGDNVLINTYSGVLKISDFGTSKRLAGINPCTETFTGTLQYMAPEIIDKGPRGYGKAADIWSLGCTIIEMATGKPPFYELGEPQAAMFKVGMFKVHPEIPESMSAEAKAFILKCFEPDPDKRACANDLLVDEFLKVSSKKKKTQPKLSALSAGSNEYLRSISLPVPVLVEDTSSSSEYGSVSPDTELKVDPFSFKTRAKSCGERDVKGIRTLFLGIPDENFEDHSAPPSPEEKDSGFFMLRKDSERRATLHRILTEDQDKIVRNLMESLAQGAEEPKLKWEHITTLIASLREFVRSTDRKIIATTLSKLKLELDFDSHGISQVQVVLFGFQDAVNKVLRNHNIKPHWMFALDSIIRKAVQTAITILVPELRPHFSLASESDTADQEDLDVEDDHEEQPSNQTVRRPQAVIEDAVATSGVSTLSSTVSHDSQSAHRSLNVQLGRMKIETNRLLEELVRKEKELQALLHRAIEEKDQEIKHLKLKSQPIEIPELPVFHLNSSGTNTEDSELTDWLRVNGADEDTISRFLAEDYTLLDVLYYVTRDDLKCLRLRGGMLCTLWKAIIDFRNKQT
Description: Inhibition of ASK1 at 1 uM. An outline of the steps:
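Ambit KINOMEscan screen at a single concentration across a 250–400 kinase panel, recorded as percent inhibition. Selectivity was expressed as S(90), the fraction of kinases inhibited >90%.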

In assay [2] the target is T2, Ephrin type-B receptor 1 (Homo sapiens) (UniProt P54762).
T2 sequence (whole entry): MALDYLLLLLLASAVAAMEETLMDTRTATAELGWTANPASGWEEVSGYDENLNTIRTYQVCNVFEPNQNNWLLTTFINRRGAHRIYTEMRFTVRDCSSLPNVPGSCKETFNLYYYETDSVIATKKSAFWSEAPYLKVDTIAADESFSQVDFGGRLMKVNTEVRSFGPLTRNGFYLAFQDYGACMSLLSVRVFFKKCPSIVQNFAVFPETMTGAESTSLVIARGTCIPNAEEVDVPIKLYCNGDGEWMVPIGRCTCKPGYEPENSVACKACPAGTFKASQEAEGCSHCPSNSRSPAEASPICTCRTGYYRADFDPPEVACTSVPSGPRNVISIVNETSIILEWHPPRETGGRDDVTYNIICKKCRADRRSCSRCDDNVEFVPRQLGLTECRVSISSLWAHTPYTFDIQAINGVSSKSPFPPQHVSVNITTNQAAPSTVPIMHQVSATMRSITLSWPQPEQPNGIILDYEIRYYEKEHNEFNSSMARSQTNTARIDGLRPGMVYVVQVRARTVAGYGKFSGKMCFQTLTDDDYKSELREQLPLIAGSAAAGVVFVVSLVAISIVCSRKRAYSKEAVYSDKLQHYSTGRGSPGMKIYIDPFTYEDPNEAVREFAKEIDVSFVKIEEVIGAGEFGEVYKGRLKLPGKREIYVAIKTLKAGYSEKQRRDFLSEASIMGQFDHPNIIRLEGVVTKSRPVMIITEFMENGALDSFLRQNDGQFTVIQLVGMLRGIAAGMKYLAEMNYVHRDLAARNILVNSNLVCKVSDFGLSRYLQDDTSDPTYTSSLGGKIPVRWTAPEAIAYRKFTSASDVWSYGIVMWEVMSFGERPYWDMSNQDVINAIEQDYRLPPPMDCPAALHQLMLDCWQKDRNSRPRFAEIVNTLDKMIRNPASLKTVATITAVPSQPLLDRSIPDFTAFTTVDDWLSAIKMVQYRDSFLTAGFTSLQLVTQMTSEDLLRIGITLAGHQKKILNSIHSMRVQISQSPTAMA
In words: Inhibition of EPHB1 at 1 uM. An outline of the steps:
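Single-concentration screen using Ambit Bioscience KINOMEscan technology across a panel of 250–400 kinases. Per-kinase inhibition from this screen was summarized as S(90), the fraction of kinases inhibited by more than 90%.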

Assay [3] has as its target Mitogen-activated protein kinase kinase kinase kinase 1 (Homo sapiens) (UniProt Q92918). Description: Inhibition of HPK1 at 1 uM.
Assay [4] deals with Epidermal growth factor receptor (Homo sapiens), P00533 [L858R,T790M]. In words: Inhibition of EGFR L858R, T790M mutant at 1 uM. The format is protein assay.
Chain of Epidermal growth factor receptor (Homo sapiens), P00533 [L858R,T790M] (P00533 whole entry T790M/L858R, looked up): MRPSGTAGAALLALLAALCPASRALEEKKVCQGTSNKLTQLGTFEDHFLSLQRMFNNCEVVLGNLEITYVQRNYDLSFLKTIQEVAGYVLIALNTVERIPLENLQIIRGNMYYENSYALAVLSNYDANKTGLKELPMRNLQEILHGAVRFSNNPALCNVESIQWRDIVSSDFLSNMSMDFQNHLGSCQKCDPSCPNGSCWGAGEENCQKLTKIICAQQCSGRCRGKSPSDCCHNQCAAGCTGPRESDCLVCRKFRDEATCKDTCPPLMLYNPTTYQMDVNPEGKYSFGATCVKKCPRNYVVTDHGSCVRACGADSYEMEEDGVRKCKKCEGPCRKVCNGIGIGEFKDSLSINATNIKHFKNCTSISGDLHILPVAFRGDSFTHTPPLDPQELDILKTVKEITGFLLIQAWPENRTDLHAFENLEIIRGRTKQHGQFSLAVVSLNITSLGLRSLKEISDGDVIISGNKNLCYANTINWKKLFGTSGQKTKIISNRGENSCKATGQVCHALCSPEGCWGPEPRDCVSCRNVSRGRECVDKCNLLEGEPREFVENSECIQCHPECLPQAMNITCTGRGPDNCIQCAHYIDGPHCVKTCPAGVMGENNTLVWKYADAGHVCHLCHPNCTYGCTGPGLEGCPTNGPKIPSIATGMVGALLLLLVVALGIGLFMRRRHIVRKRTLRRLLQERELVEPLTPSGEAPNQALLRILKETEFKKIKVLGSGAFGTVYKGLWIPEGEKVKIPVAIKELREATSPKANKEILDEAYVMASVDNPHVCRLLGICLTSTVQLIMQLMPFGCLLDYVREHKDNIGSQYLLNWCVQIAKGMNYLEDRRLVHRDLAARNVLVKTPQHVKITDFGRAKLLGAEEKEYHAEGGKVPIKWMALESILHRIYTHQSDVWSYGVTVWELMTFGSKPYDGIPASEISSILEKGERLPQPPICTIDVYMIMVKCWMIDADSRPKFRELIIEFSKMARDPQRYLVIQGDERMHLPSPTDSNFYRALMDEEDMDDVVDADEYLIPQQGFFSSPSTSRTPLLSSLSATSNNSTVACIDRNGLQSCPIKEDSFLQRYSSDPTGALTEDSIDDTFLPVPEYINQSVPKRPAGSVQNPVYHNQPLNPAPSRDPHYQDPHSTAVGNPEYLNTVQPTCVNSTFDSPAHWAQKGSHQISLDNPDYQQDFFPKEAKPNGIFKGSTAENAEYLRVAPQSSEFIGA

Where only a bound is given, the exact number is not on record here.

Chain of Mitogen-activated protein kinase kinase kinase kinase 1 (Homo sapiens) (Q92918 whole entry, looked up): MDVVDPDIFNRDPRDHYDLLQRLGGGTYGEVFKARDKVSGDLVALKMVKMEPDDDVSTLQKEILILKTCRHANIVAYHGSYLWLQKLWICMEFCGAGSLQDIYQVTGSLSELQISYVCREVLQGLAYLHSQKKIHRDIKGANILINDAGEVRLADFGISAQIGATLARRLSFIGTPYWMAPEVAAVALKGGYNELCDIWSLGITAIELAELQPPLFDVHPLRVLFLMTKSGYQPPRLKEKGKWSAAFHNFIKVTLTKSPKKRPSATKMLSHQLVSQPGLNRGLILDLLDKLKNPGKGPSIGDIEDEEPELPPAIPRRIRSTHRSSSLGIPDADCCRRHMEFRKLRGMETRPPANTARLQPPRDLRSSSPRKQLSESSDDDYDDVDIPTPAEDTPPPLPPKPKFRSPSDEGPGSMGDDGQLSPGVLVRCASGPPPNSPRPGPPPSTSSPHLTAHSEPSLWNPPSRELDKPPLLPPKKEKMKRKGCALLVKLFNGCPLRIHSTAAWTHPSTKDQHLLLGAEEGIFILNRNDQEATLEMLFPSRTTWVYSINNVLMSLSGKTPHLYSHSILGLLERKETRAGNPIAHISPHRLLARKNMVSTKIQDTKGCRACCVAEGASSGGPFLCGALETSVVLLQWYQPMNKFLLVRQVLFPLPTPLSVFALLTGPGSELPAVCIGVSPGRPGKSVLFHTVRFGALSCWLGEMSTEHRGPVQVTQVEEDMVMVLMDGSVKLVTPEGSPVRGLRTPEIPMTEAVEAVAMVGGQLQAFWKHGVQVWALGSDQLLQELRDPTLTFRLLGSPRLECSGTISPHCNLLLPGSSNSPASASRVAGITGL

As to `O=C(c1ccc(-c2cnc3c(c2)N(Cc2cc(Cl)ccc2C(F)(F)F)CCN3)cc1)N1CCCCC1`, the inhibition in assay [1] and in assay [2] was below 50% each time.

On to `CN1CCN(c2ccc(-c3cnc4c(c3)N(Cc3c(F)ccc(F)c3Cl)CCN4)cn2)CC1`, for which the inhibition in assay [3], in assay [1], in assay [4] and in assay [2] was below 50% each time.

For the molecule `COC1CCN(C(=O)c2ccc(-c3cnc4c(c3)N(Cc3cc(Cl)ccc3C(F)(F)F)CCN4)cc2)CC1`, the inhibition in assay [1] and in assay [2] was below 50% in each case.

Consider `O=C(O)c1ccc(-c2cnc3c(c2)N(Cc2cc(Cl)ccc2C(F)(F)F)CCN3)cc1`, for which the inhibition in assay [1] and in assay [2] was below 50% each time.

Regarding `FC(F)(F)c1ccc(Cl)cc1CN1CCNc2ncc(-c3ccnc(N4CCNCC4)c3)cc21`, the inhibition in assay [3], in assay [1], in assay [4] and in assay [2] was below 50% each time.

In the case of `CN1CCN(c2ccc(-c3cnc4c(c3)N(Cc3cc(Cl)ccc3Cl)CCN4)cn2)CC1`, the inhibition in assay [3], in assay [1], in assay [4] and in assay [2] was below 50% each time.

In the case of `O=C(c1ccc(-c2cnc3c(c2)N(Cc2cc(Cl)ccc2C(F)(F)F)CCN3)cc1)N1CCC(N2CCCC2)CC1`, the inhibition in assay [3] was 88.7%; in assay [1] it was below 50%; in assay [2], below 50%.

With `CN1CCN(c2ccc(-c3cnc4c(c3)N(Cc3cc(Cl)ccc3C(F)(F)F)CCN4)cn2)CC1`, the inhibition in assay [3], in assay [1], in assay [4] and in assay [2] was below 50% in each case.

Turning to `CC(=O)N1CCN(c2cc(-c3cnc4c(c3)N(Cc3cc(Cl)ccc3C(F)(F)F)CCN4)ccn2)CC1`, the inhibition in assay [3], in assay [1], in assay [4] and in assay [2] was below 50% each time.

Take `CN1CCN(c2ccc(-c3cnc4c(c3)N(Cc3cc(F)ccc3F)CCN4)cn2)CC1`: the inhibition in assay [3], in assay [1], in assay [4] and in assay [2] was below 50% throughout.

A word on the inhibition: it is the percentage by which the read-out fell short of the control. A low value points to little suppression.
